Series [1] relates to Mycobacterium tuberculosis. In words: Antitubercular activity against Mycobacterium tuberculosis H37Rv ATCC 27294 in GAST/Fe medium after 2 weeks by broth microdilution method. The class given is functional. The settings on record: H37Rv ATCC 27294, 336 h. The essentials:
(§1)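 Two-fold serial dilutions from DMSO stocks added to medium; equal volume of H37Rv diluted to 10,000 cells/mL in the same medium. DMSO-only wells; isoniazid positive control. 37 °C; growth read by inverted enlarging mirror. Quadruplicate. MIC = lowest concentration completely inhibiting growth.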

Series [2] deals with Mycobacterium tuberculosis. In words: Antitubercular activity against Mycobacterium tuberculosis H37Rv ATCC 27294 in 7H9/ADC/Tween medium after 1 week by broth microdilution method. Format: functional. The settings on record: H37Rv ATCC 27294, 168 h. The essentials:
as §1
(In broth dilution the organism is exposed to a series of concentrations in liquid medium.)

The subject of series [3] is Mycobacterium tuberculosis. As to the kind of experiment: Antitubercular activity against Mycobacterium tuberculosis H37Rv ATCC 27294 in 7H9/ADC/Tween medium after 2 weeks by broth microdilution method. Format: functional. The settings on record: H37Rv ATCC 27294, 336 h. The essentials: as §1
The test system of series [4] is Mycobacterium tuberculosis. In words: Antitubercular activity against Mycobacterium tuberculosis H37Rv ATCC 27294 in GAST/Fe medium after 1 week by broth microdilution method. Format: functional. The settings on record: H37Rv ATCC 27294, 168 h. In outline: as §1
A short description of series [5]: Cytotoxicity against African green monkey Vero cells assessed as survival at 25 ug/ml after 48 hrs by Cell-Titre Blue assay. Format: cell-based. The settings on record: chlorocebus sabaeus, read-out: Survival. The essentials:
(§2)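 Vero cells in DMEM with 10% FBS, seeded at 20,000 cells/well and left to adhere overnight at 37 °C, 5% CO2. Medium then replaced with fresh medium containing compound, 48 h. Cell-Titer Blue added for a further 2 h; OD read at 560 nm. % survival = OD test/OD of DMSO-medium control ×100.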

Series [6] in a line: Cytotoxicity against African green monkey Vero cells assessed as survival at 50 ug/ml after 48 hrs by Cell-Titre Blue assay. Format: cell-based. The settings on record: chlorocebus sabaeus, read-out: Survival. The essentials:
as §2

Results on 18 compounds are retold here after ChEMBL document CHEMBL3297722, “Design, synthesis and docking studies of some novel (R)-2-(4'-chlorophenyl)-3-(4'-nitrophenyl)-1,2,3,5-tetrahydrobenzo[4,5] imidazo [1,2-c]pyrimidin-4-ol derivatives as antitubercular agents” (Eur J Med Chem, 2014).

In brackets after ≈: the same amount, converted by molar mass.

What is called MIC is the lowest concentration that inhibits growth of the organism. Regarding `COc1ccc(O)c([C@@H]2C(O)=C3Nc4ccccc4N3CN2c2ccc(C(=O)O)cc2)c1`, the minimum inhibitory concentration (MIC) in series [1], in series [2], in series [3] and in series [4] was over 100 µg/mL in each case.
Take `OC1=C2Nc3ccccc3N2CN(c2ccc(Br)cc2)[C@@H]1c1ccc(O)cc1`: the minimum inhibitory concentration (MIC) in series [1] is 75 µg/mL (≈ 172 µM); in series [2], at least 100 µg/mL; in series [3] it was over 100 µg/mL; in series [4] it was 75 µg/mL (≈ 172 µM).
In the case of `COc1ccccc1[C@@H]1C(O)=C2Nc3ccccc3N2CN1c1cc(Cl)cc(Cl)c1`, the minimum inhibitory concentration (MIC) in series [1] is 100 µg/mL (≈ 227 µM); in series [2], 100 µg/mL (≈ 227 µM); in series [3], 100 µg/mL (≈ 227 µM); in series [4] it was 50 µg/mL (≈ 114 µM).
For the compound `O=[N+]([O-])c1ccc([C@@H]2C(O)=C3Nc4ccccc4N3CN2c2ccc(Cl)cc2)cc1`, the MIC is over 100 µg/mL in series [1], over 100 µg/mL in series [2], over 100 µg/mL in series [3] and 100 µg/mL (≈ 238 µM) in series [4].
For the compound `O=[N+]([O-])c1ccc(N2CN3C(=C(O)[C@H]2c2ccccc2[N+](=O)[O-])Nc2ccccc23)cc1`, the MIC came to 37 µg/mL (≈ 85.8 µM) in series [1], 37 µg/mL (≈ 85.8 µM) in series [2], 50 µg/mL (≈ 116 µM) in series [3] and 37 µg/mL (≈ 85.8 µM) in series [4]. For the same compound, in series [5], the viability at 48 h, 25 ug/ml came to 53%. The viability at 48 h, 50 ug/ml in series [6] came out at 61%.
For the compound `OC1=C2Nc3ccccc3N2CN(c2cc(Cl)cc(Cl)c2)[C@@H]1c1ccc(Cl)cc1`, the minimal inhibitory concentration (MIC) is 50 µg/mL (≈ 112 µM) in series [1], 100 µg/mL (≈ 225 µM) in series [2], at least 100 µg/mL in series [3] and 37 µg/mL (≈ 83.2 µM) in series [4]. In addition, the viability at 48 h, 25 ug/ml in series [5] was determined as 63%. In series [6], the viability at 48 h, 50 ug/ml amounted to 69%.
As for `COc1ccccc1[C@@H]1C(O)=C2Nc3ccccc3N2CN1c1c(C)cccc1C`, the MIC was 100 µg/mL (≈ 250 µM) in series [1], 50 µg/mL (≈ 125 µM) in series [2], over 100 µg/mL in series [3] and 100 µg/mL (≈ 250 µM) in series [4].
As to `COc1ccccc1N1CN2C(=C(O)[C@H]1c1ccccc1O)Nc1ccccc12`, the MIC is 25 µg/mL (≈ 64.5 µM) in series [1], 50 µg/mL (≈ 129 µM) in series [2], 75 µg/mL (≈ 194 µM) in series [3] and 19 µg/mL (≈ 49 µM) in series [4]. Further, the viability at 48 h, 25 ug/ml in series [5] was 63%. Moreover, the viability at 48 h, 50 ug/ml in series [6] amounted to 69%.
For the compound `COc1ccc(N2CN3C(=C(O)[C@H]2c2cccc(-c4ccccn4)c2)Nc2ccccc23)cc1`, the minimal inhibitory concentration (MIC) in series [1] was 19 µg/mL (≈ 42.4 µM); in series [2], at least 100 µg/mL; in series [3] it was over 100 µg/mL; in series [4] it was 12.5 µg/mL (≈ 27.9 µM). Besides, in series [5], the viability at 48 h, 25 ug/ml came out at 66%. For the same compound, the viability at 48 h, 50 ug/ml in series [6] turned out to be 56%.
With `OC1=C2Nc3ccccc3N2CN(c2c(Cl)cccc2Cl)[C@@H]1c1cccc(O)c1`, the minimal inhibitory concentration (MIC) in series [1] was 9.4 µg/mL (≈ 22.1 µM); in series [2] it was 37 µg/mL (≈ 86.8 µM); in series [3], 50 µg/mL (≈ 117 µM); in series [4], 6.25 µg/mL (≈ 14.7 µM). In addition, the viability at 48 h, 25 ug/ml in series [5] was determined as 63%. In addition, the viability at 48 h, 50 ug/ml in series [6] came to 61%.
For the compound `COc1ccc(N2CN3C(=C(O)[C@H]2c2cccc(Br)c2)Nc2ccccc23)cc1`, the minimal inhibitory concentration (MIC) in series [1], in series [2], in series [3] and in series [4] was over 100 µg/mL each time.
For `OC1=C2Nc3ccccc3N2CN(c2cc(Cl)cc(Cl)c2)[C@@H]1c1ccccc1Cl`, the MIC in series [1] is over 100 µg/mL; in series [2], at least 100 µg/mL; in series [3], over 100 µg/mL; in series [4] it was over 100 µg/mL.
`Cc1ccc([C@@H]2C(O)=C3Nc4ccccc4N3CN2c2c(C)cccc2C)c(N)c1C`: the MIC in series [1] is 75 µg/mL (≈ 182 µM); in series [2] it was 100 µg/mL (≈ 242 µM); in series [3] it was over 100 µg/mL; in series [4], 37 µg/mL (≈ 89.7 µM). The viability at 48 h, 25 ug/ml in series [5] turned out to be 64%. In series [6], the viability at 48 h, 50 ug/ml was determined as 73%.
Turning to `O=[N+]([O-])c1ccc(N2CN3C(=C(O)[C@H]2c2cccc([N+](=O)[O-])c2)Nc2ccccc23)cc1`, the minimum inhibitory concentration (MIC) in series [1] stood at 4.7 µg/mL (≈ 10.9 µM); in series [2], 25 µg/mL (≈ 57.9 µM); in series [3], 37 µg/mL (≈ 85.8 µM); in series [4], 3.13 µg/mL (≈ 7.26 µM). The viability at 48 h, 25 ug/ml in series [5] stood at 66%. In addition, the viability at 48 h, 50 ug/ml in series [6] amounted to 69%.
With `NNC(=O)c1ccncc1` [ISONIAZID], the MIC in series [1], in series [2], in series [3] and in series [4] was 0.02 µg/mL (≈ 0.146 µM) in each case. In addition, the viability at 48 h, 25 ug/ml in series [5] came out at 100%. The viability at 48 h, 50 ug/ml in series [6] is 100%.
With `COc1ccc([C@@H]2C(O)=C3Nc4ccccc4N3CN2c2ccc(OC)cc2)cc1`, the MIC in series [1] was 75 µg/mL (≈ 187 µM); in series [2], 100 µg/mL (≈ 249 µM); in series [3], at least 100 µg/mL; in series [4] it was 50 µg/mL (≈ 125 µM).
Take `COc1ccc([C@@H]2C(O)=C3Nc4ccccc4N3CN2c2cc(Cl)cc(Cl)c2)cc1OC`: the minimum inhibitory concentration (MIC) in series [1] was over 100 µg/mL; in series [2], over 100 µg/mL; in series [3], over 100 µg/mL; in series [4] it was 100 µg/mL (≈ 213 µM).
With `Cc1cccc(C)c1N1CN2C(=C(O)[C@H]1c1ccc(O)cc1)Nc1ccccc12`, the MIC in series [1] worked out at 9.4 µg/mL (≈ 24.4 µM); in series [2], 12.5 µg/mL (≈ 32.4 µM); in series [3], 19 µg/mL (≈ 49.3 µM); in series [4], 6.25 µg/mL (≈ 16.2 µM). Also, the viability at 48 h, 25 ug/ml in series [5] was determined as 66%. In addition, the viability at 48 h, 50 ug/ml in series [6] worked out at 63%.
